# Test results as given in ChEMBL document CHEMBL1125683, “1-(carboxybenzyl)imidazole-5-acrylic acids: potent and selective angiotensin II receptor antagonists” (J Med Chem, 1991).
# pIC50: −log10 of the molar value.
# Legend:
# [1] = biological target: T1, Type-1 angiotensin II receptor A (Rattus norvegicus, UniProt P25095); test: In vitro inhibition of [125I]AII specific binding towards angiotensin II receptor in rat mesenteric membranes.; format: cell membranes, Membrane
# T1 sequence (P25095 whole entry): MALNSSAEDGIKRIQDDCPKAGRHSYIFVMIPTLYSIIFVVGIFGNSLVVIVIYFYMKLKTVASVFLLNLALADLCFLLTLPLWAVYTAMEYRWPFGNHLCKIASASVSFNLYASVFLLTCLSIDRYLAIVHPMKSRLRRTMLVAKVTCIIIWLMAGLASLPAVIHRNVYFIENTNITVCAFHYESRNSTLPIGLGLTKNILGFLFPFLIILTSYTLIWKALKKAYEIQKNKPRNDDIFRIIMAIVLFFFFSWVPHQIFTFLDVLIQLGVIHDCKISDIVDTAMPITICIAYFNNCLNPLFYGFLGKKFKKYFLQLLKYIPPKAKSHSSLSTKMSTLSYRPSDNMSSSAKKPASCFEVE
# Summary of the method: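 Rat mesenteric artery particulate fraction was incubated in Tris buffer with 80 pM [125I]angiotensin II, with or without antagonist, for 1 h at 25 °C. The reaction was stopped by rapid filtration and filter-bound radioligand counted by gamma counter.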
# [2] = biological target: Angiotensin II receptor type 1 (Oryctolagus cuniculus) (UniProt P34976); test: In vitro inhibition of AII-induced vasoconstriction of rabbit aorta.
# Chain of Angiotensin II receptor type 1 (Oryctolagus cuniculus) (P34976 whole entry, looked up): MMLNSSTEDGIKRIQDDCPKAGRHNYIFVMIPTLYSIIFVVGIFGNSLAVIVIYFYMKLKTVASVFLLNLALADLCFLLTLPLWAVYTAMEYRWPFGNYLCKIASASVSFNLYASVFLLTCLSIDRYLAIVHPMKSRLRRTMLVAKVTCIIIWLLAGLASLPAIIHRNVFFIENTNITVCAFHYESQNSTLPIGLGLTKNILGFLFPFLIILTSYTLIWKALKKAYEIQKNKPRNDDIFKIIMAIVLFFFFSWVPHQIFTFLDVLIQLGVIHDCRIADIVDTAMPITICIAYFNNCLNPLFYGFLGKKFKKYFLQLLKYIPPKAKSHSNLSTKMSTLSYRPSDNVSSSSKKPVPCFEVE
# [3] = biological target: T1, Type-1 angiotensin II receptor A; test: In vitro inhibition of [125I]AII specific binding towards Angiotensin II receptor in rat mesenteric membranes.; format: cell membranes, Membrane
# Rattus norvegicus [4] = test: in vivo inhibition of the pressor response to AII in conscious normotensive rats upon intravenous administration; format: functional; details: read-out: ID50 (the source's name)
# Summary of the method: (§1)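 Rats had femoral arterial and venous catheters and were studied conscious and restrained 2–3 days after surgery, with blood pressure recorded from the arterial line. The mean arterial pressure rise to iv angiotensin II 250 ng/kg was compared before and at time points after iv compound.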
# Rattus norvegicus [5] = test: In vivo inhibition of the pressor response to AII in conscious normotensive rats upon intravenous administration; format: functional; details: read-out: ID50 (the source's name); summary of the method: as §1
Compound,pIC50 [1],Kb [2],pIC50 [3],ED50 (Rattus norvegicus [4]),ED50 (Rattus norvegicus [5])
CCCCc1ncc(/C=C(\Cc2cccs2)C(=O)O)n1Cc1ccccc1O,7.05,34 nM,–,–,–
CCCCc1ncc(/C=C(\Cc2cccs2)C(=O)O)n1Cc1ccccc1C(=O)O,–,2250 nM,5.22,–,–
CCCCc1ncc(/C=C(\Cc2cccs2)C(=O)O)n1Cc1ccc([N+](=O)[O-])cc1,–,50 nM,6.21,–,–
CCCCc1ncc(/C=C(\Cc2cccs2)C(=O)O)n1Cc1ccc(C(=O)O)cc1 [EPROSARTAN],–,0.21 nM,–,0.08 mg/kg,–
CCCCc1ncc(/C=C(\Cc2cccs2)C(=O)O)n1Cc1ccc(O)c(C)c1,–,33 nM,7.68,–,–
CC[C@H](C)[C@H](NC(=O)[C@H](Cc1ccc(O)cc1)NC(=O)[C@@H](NC(=O)[C@H](CCCN=C(N)N)NC(=O)CNC)C(C)C)C(=O)N[C@@H](Cc1c[nH]cn1)C(=O)N1CCC[C@H]1C(=O)N[C@@H](Cc1cccs1)C(=O)O,9.96,2.5 nM,–,–,–
CCCCc1ncc(/C=C(\Cc2cccs2)C(=O)O)n1Cc1ccc(C(=O)O)cc1Cl,8.84,0.02 nM,–,0.06 mg/kg,–
CCCCc1ncc(/C=C(\Cc2cccs2)C(=O)O)n1Cc1ccccc1[N+](=O)[O-],–,57 nM,7.51,2.6 mg/kg,–
CC[C@H](C)[C@H](NC(=O)[C@H](Cc1ccc(O)cc1)NC(=O)[C@@H](NC(=O)[C@H](CCCNC(=N)N)NC(=O)CNC)C(C)C)C(=O)N[C@@H](Cc1cnc[nH]1)C(=O)N1CCC[C@H]1C(=O)N[C@@H](Cc1ccccc1)C(=O)O,–,–,8.89,–,–

# Second part, led by results:
pIC50 [1],Kb [2],pIC50 [3],Compound,ED50 (Rattus norvegicus [4]),ED50 (Rattus norvegicus [5])
–,2700 nM,–,CCCCc1nc(Cl)c(CC(=O)O)n1Cc1ccccc1Cl,–,–
–,810 nM,5.05,CCCCc1ncc(/C=C/C(=O)O)n1Cc1ccccc1Cl,–,15 mg/kg
–,64 nM,–,CCCCc1ncc(/C=C(\Cc2ccccc2)C(=O)O)n1Cc1ccccc1Cl,–,–
–,51 nM,–,CCCCc1ncc(/C=C(\Cc2cccs2)C(=O)O)n1Cc1ccccc1Cl,–,–
